Measured values reported in PubChem BioAssay.
Values joined by “and” are separate entries in the source; they are usually repeats but may differ in a detail not shown here. Equal entries are not always repeated. Active and inactive are the calls of the source.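 How the source made its calls, unless noted: active means viability at or below 10% of carrier control in both of two separate runs; inconclusive means viability at or below 10% in only one of the two runs; inactive means the rest.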

Tests used:
[1] = SK-BR-3 cell growth inhibitors, pilot screen, 24 h, human (AID 572); settings: SK-BR-3 viability, CellTiter-Glo luminescence, at 10 µM, stronger effect = lower value;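 further: compound exposure lasted between 18 and 24 h rather than exactly 24 h; 100% = carrier-treated control wells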
[2] = HUVEC growth inhibition – cell-based, human, primary screen (AID 575;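 active means viability at or below 30% in both replicate assays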;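 further: 100% = median of untreated cell wells with 0.1% DMSO on each plate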); settings: HUVEC proliferation, CellTiter-Glo luminescence, 72 h; at 10 µM; stronger effect = lower value
Outline: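 Test system: primary human umbilical vein endothelial cells. Quantity: 1250 cells/well. Compound: single 10 µM dose, 0.1% DMSO, from 5x medium stock. Timing: 72 h treatment at 37 °C. Detection: ATP-based CellTiter-Glo luminescent read. Benchmarks: vehicle and MePR control wells. Format: 384-well plates coated with collagen.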

[3] = growth inhibitors of H69AR lung tumor, primary screen, human, duplicate replicates (AID 580;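 active means viability at or under a set limit in both replicates, limit being median viability minus 3 SD, cut at about 48% in these data, passing the limit was not always enough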;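 further: 100% = mean luminescence of untreated wells and 0% = no signal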); settings: H69AR lung tumor cells viability, ATP luminescence, 72 h; at 10 µM; stronger effect = lower value
[4] = reversal of MRP1-mediated doxorubicin resistance, pilot screen, H69AR cells, doxorubicin co-treatment (AID 601;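 active means viability loss from added drug above about 55%, and viability with drug at most 40%, in both replicates, limit read from the data, passing the limit was not always enough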); settings: CellTiter-Glo, 72 h, at 10 µM; for differential viability (reversal): stronger effect = higher value
[5] = 384-well plate pilot, post-Golgi transport modulator project, inhibition of yeast transport mutant growth (AID 636; in the data active means inhibition above about 31%); settings: absorbance 615 nm, about 18 h, stronger effect = higher value
[6] = growth suppression of yeast trafficking mutant, preliminary HTS, modulators of trafficking downstream of Golgi apparatus project, 1536-format plate, OD 615 nm (AID 637; in the data active means inhibition above about 30%); settings: yeast transport mutant growth, absorbance 615 nm, 18 h; stronger effect = higher value
[7] = H69AR cells + 2 uM doxorubicin, measured here: viability with 2 uM doxorubicin, stronger effect = lower value
[8] = H69AR cells, compound alone cytotoxicity

SMILES	viability [1]	viability [2]	viability [3]	differential viability (reversal) ([4]; H69AR cells + 2 uM doxorubicin)	viability [4, 7]	viability [4, 8]	inhibition [5]	inhibition [6]
CCC(CC)n1[nH]c(=O)c2c(C)cc(C)nc21	81% (inactive)	103% (inactive)	105% (inactive)	14.5% (inactive)	90.5%	105%	-5.14% (inactive)	-6% (inactive)
CCCN1Cc2cccc(C(=O)NC3CCCC3)c2C1=O	111% (inactive)	91.5% (inactive)	87.9% (inactive)	5.09% (inactive)	82.8%	87.9%	-7.47% (inactive)	6.36% (inactive)
O=C(NC1CCCCCCC1)C1CCN(c2nc3ccccc3o2)CC1	106% (inactive)	85.7% (inactive)	92.2% (inactive)	-2.57% (inactive)	94.7%	92.2%	7.2% (inactive)	1.09% (inactive)
Cc1nn(Cc2ccccc2)c2c1C(c1ccncc1)C(C#N)=C(N)O2 (stereo not drawn)	96% (inactive)	86% (inactive)	85% (inactive)	-2.68% (inactive)	87.7%	85%	-4.8% (inactive)	-3.27% (inactive)
O=C(Nc1ccc(F)cc1)N(CCCN1CCOCC1)Cc1cc2cc3c(cc2[nH]c1=O)OCO3	85% (inactive)	105% (inactive)	90.8% (inactive)	7.71% (inactive)	83.1%	90.8%	-7.97% (inactive)	2.55% (inactive)
CCN(CC)CCOC(=O)c1ccc(NC(=O)COc2cc(=O)n(CC)c3ccccc23)cc1	103% (inactive)	98.3% (inactive)	109% (inactive)	26.6% (inactive)	82.1%	109%	-2.86% (inactive)	-10% (inactive)
Cc1ccccc1C(=O)NC1CCN(Cc2nnnn2CCc2ccccc2)CC1	124% (inactive)	112% (inactive)	86.8% (inactive)	-4.45% (inactive)	91.3%	86.8%	-5.19% (inactive)	7.05% (inactive)
COc1cc(C(=O)N(C)c2nnc(-c3cccnc3)s2)cc(OC)c1OC	123% (inactive)	89.6% (inactive)	82.7% (inactive)	-8.95% (inactive)	91.6%	82.7%	-2.05% (inactive)	17.4% (inactive)
Cc1ccc(N(CC2=NCCN2)c2cccc(O)c2)cc1	85% (inactive) and 113% (inactive)	84.3% (inactive) and 64.3% (inactive)	98.5% (inactive) and 92.6% (inactive)	-1.66% (inactive) and 11.9% (inactive)	100% and 80.7%	98.5% and 92.6%	-1.43% (inactive) and 1.17% (inactive)	-3.17% (inactive) and 0.5% (inactive)
CCc1nnc(NC(=O)C2Cc3ccccc3CN2S(=O)(=O)c2cccs2)s1 (stereo not drawn)	109% (inactive)	89% (inactive)	68.1% (inactive)	-16.4% (inactive)	84.5%	68.1%	-2.34% (inactive)	-3.28% (inactive)
N#CC1=C(N)N(c2ccccc2)C(c2ccccc2)C1(C#N)C#N (stereo not drawn)	84.5% (inactive)	81.6% (inactive)	80.1% (inactive)	1.28% (inactive)	78.8%	80.1%	-6.27% (inactive)	-0.97% (inactive)
O=C1c2ccccc2-c2ccc(C(=O)N3CCOCC3)cc21	87% (inactive)	105% (inactive)	89.7% (inactive)	-2.82% (inactive)	92.5%	89.7%	-2.7% (inactive)	29.4% (inactive)
COC(=O)c1[nH]c(C)c(/C(O)=C2\C(=O)C(=O)N(CCN3CCOCC3)C2c2cccs2)c1C (stereo not drawn)	105% (inactive)	76.5% (inactive)	17.3% (active)	-54.5% (inactive)	71.8%	17.3%	-2.3% (inactive)	13.1% (inactive)
CNC(=O)c1ccc2nc(NC(C)=O)sc2c1	110% (inactive)	102% (inactive)	99.9% (inactive)	9.57% (inactive)	90.4%	99.9%	-7.2% (inactive)	-0.36% (inactive)
CC(C)OC(=O)CSc1nnc(-c2cccnc2)n1Cc1ccccc1	86% (inactive)	105% (inactive)	89.9% (inactive)	9.68% (inactive)	80.2%	89.9%	-5.81% (inactive)	0.18% (inactive)
Cn1c(=O)[nH]c(=O)c2c1nc(N1CCOCC1)n2CC(O)COc1ccc2ccccc2c1 (stereo not drawn)	70% (inactive)	88.7% (inactive)	88.3% (inactive)	-1.6% (inactive)	89.9%	88.3%	-6.58% (inactive)	-1.82% (inactive)
O=C(CN1CCCN(S(=O)(=O)c2ccc(F)cc2)CC1)Nc1ccccc1Br	84% (inactive)	87.7% (inactive)	76.3% (inactive)	-7.18% (inactive)	83.5%	76.3%	1.17% (inactive)	-1.48% (inactive)
COc1cccc(-c2nnc(SCC(N)=O)n2-c2ccc(Cl)cc2)c1	114% (inactive)	103% (inactive)	97.1% (inactive)	4.49% (inactive)	92.6%	97.1%	0% (inactive)	-4.19% (inactive)

SMILES	viability [1]	viability [2]	viability [3]	differential viability (reversal) ([4]; H69AR cells + 2 uM doxorubicin)	viability [4, 7]	viability [4, 8]	inhibition [5]	inhibition [6]
Cc1[nH]nc2c1C(c1ccc(F)cc1)C1=C(CC(C)(C)CC1=O)N2 (stereo not drawn)	126% (inactive)	102% (inactive)	87.4% (inactive)	-0.39% (inactive)	87.8%	87.4%	-5.14% (inactive)	3.97% (inactive)
CCOc1ccc2[nH]c(O)c(NC(C)=O)c2c1	95% (inactive)	100% (inactive)	94.8% (inactive)	0.61% (inactive)	94.1%	94.8%	-4.86% (inactive)	0.91% (inactive)
Cc1cc(C)n(CC(=O)NC2CCCCC2)n1	113% (inactive)	114% (inactive)	98% (inactive)	12.7% (inactive)	85.3%	98%	-8.49% (inactive)	0.32% (inactive)
Cc1oc2c(c1C(=O)NCc1ccccc1)CCCC2	81% (inactive)	97% (inactive)	107% (inactive)	8.32% (inactive)	99%	107%	-4.93% (inactive)	-1.64% (inactive)
COc1cccc(NC(=O)N(Cc2ccco2)C(C)c2cccs2)c1 (stereo not drawn)	92% (inactive)	88.9% (inactive)	89.8% (inactive)	16.8% (inactive)	73%	89.8%	-0.52% (inactive)	-4.1% (inactive)
CCOC(=O)CSc1nc2sc(C)c(C)c2c(=O)[nH]1	98% (inactive)	101% (inactive)	92.2% (inactive)	-15.3% (inactive)	108%	92.2%	-4.79% (inactive)	13.3% (inactive)
O=C(O)CCc1ccc(-c2cccs2)n1NC(=O)c1ccccc1Br	96% (inactive)	104% (inactive)	106% (inactive)	16% (inactive)	89.5%	106%	-6.71% (inactive)	4.36% (inactive)
CCN(CC)CCCNc1oc(-c2cccc(Cl)c2)nc1C#N	113% (inactive)	74.7% (inactive)	76.6% (inactive)	-0.39% (inactive)	77%	76.6%	-4.55% (inactive)	-0.67% (inactive)
Cc1ccc(NC(=O)c2ccco2)c(NC(=O)CN2C(=O)c3ccccc3C2=O)c1	97% (inactive)	110% (inactive)	87.6% (inactive)	-18.2% (inactive)	106%	87.6%	-0.41% (inactive)	3.27% (inactive)
CCOC(=O)c1cnc(-n2nc(C)cc2C)nc1N1CC(C)OC(C)C1 (stereo not drawn)	127% (inactive)	105% (inactive)	86.1% (inactive)	9.65% (inactive)	76.4%	86.1%	-3.47% (inactive)	0.73% (inactive)
COc1cc(C)c(Br)cc1S(=O)(=O)N1CCOCC1	84% (inactive)	99.6% (inactive)	100% (inactive)	14.5% (inactive)	86%	100%	-5.48% (inactive)	-0.18% (inactive)
Cc1cc(NC(=O)CCCC(=O)Nc2ccc(F)cc2)no1	101% (inactive)	96.8% (inactive)	97% (inactive)	-0.445% (inactive)	97.5%	97%	-1.56% (inactive)	-1.48% (inactive)
COc1cccc(-c2csc(N3CCN(CC(=O)Nc4ccc5c(c4)OCO5)CC3)n2)c1	106% (inactive)	78.9% (inactive)	80.3% (inactive)	-1.21% (inactive)	81.5%	80.3%	-2.34% (inactive)	0% (inactive)
COc1ccc(C(c2nnnn2C2CCCC2)N2CCC(C)CC2)c(OC)c1 (stereo not drawn)	154% (inactive)	91.4% (inactive)	87.8% (inactive)	-8.92% (inactive)	96.7%	87.8%	-0.26% (inactive)	-3.28% (inactive)
O=C1c2ccccc2C(=O)N1c1cccc(-c2nc3ccccc3o2)c1	114% (inactive)	72.5% (inactive)	111% (inactive)	7.94% (inactive)	103%	111%	-4.13% (inactive)	-3.09% (inactive)
O=S(=O)(c1ccc(N2CCN(c3ccc(F)cc3)CC2)cc1)N1CCCC1	111% (inactive)	77.2% (inactive)	75.7% (inactive)	-4.83% (inactive)	80.6%	75.7%	-0.91% (inactive)	15.4% (inactive)
Cc1cc(C)cc(NC(=O)CN(C)S(=O)(=O)c2cnc[nH]2)c1	113% (inactive)	104% (inactive)	100% (inactive)	8.86% (inactive)	91.3%	100%	-2.13% (inactive)	-6.36% (inactive)
O=C(CN1CCSCC1)N1CCc2[nH]c3ccc(Br)cc3c2C1	84% (inactive)	69.7% (inactive)	88.6% (inactive)	7.04% (inactive)	81.5%	88.6%	-4.93% (inactive)	2.18% (inactive)
